Results reported in PubChem BioAssay.
The source made the active and inactive calls.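 How the source made its calls, unless noted: active means GFP response above 150% of the DMSO level; inconclusive means fewer than 70 events counted for a yeast strain; inactive means the rest.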

Columns and labels:
[1] = RPL19A-GFP modulators, yeast TOR pathway, confirmation, cell-based, S. cerevisiae, flow cytometry, cherry picks, mother/daughter gates (AID 2270;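 active means GFP response below 50% of the DMSO control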); settings: S. cerevisiae RPL19A-GFP strain, 3 h, at 10 µM, stronger effect = lower value, 100 = same GFP as DMSO wells
[2] = LAP4-GFP expression modulators in yeast, confirmation, cell-based, cherry picks, flow cytometry, mother/daughter gates (AID 2271;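 active means GFP response above 150% of the DMSO control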;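 further: ratio of sample to DMSO plate mean so 100% equals DMSO level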); settings: S. cerevisiae LAP4-GFP strain, 3 h, at 10 µM, stronger effect = higher value, 100 means same as DMSO control
In short: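 System – GFP-fusion yeast strain · Amount – 0.2 OD600 cells · Buffer or medium – SC growth medium · Dosing – single test-compound dose, 10 µM final · Schedule – 3 h treatment at 30 °C with rotation · Detection – GFP by flow cytometry · Read-out – per-gate (all, mother, daughter) GFP response vs DMSO · Benchmarks – positive rapamycin (400 ng/mL), negative DMSO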

[3] = modulators of MEP2-GFP levels in yeast, confirmation, S. cerevisiae, flow cytometry GFP, cherry picks (AID 2272;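 active means GFP response above 150% of the DMSO control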;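 further: ratio of well signal to plate DMSO mean so 100% equals DMSO level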); settings: S. cerevisiae MEP2-GFP strain, 3 h, at 10 µM, stronger effect = higher value
[4] = AGP1-GFP expression modulators, hit retest, confirmation, cell-based, flow cytometry, S. cerevisiae, cherry picks (AID 2273);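 further: median GFP channel fluorescence over the whole cell population gate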; settings: S. cerevisiae AGP1-GFP strain, 3 h, at 10 µM
[5] = modulators of CIT2-GFP expression in yeast, confirmation, S. cerevisiae, GFP fusion, cherry picks, mother/daughter gates (AID 2274); settings: S. cerevisiae CIT2-GFP strain, flow cytometry, 3 h, at 10 µM, stronger effect = higher value
[6] = measured here: daughter cell gate
[7] = measured here: mother cell gate
[8] = measured here: daughter cell gate response
[9] = measured here: mother cell gate response

Structure (SMILES)	GFP response vs DMSO [1]	GFP response vs DMSO [1, 6]	GFP response vs DMSO [1, 7]	GFP response relative to DMSO [2]	GFP response relative to DMSO [2, 8]	GFP response relative to DMSO [2, 9]	GFP response vs DMSO [3]	GFP response, % of DMSO [4]	GFP response, % of DMSO [5]	GFP response, % of DMSO [5, 6]	GFP response, % of DMSO [5, 7]
Cc1ccc(S(=O)(=O)CC#CCOC(=O)c2ccc([N+](=O)[O-])cc2)cc1	105% (inactive)	107%	103%	140% (inactive)	132%	148%	105% (inactive)	111% (inactive)	97.2% (inactive)	100%	90.8%
O=C(/C(=C/O)N=Nc1ccc(Cl)cc1)c1ccncc1	101% (inactive)	99.3%	98.8%	111% (inactive)	101%	115%	132% (inactive)	101% (inactive)	90.3% (inactive)	88.7%	88.2%
O=C(c1ccccc1Br)N1CCN(c2ccccc2)CC1	104% (inactive)	106%	105%	93.8% (inactive)	92.5%	97.2%	109% (inactive)	94.3% (inactive)	93.9% (inactive)	94.8%	94.4%
COc1ccc(NC(=O)CCN2CCN(S(=O)(=O)c3cc(Cl)ccc3OC)CC2)cc1	99% (inactive)	97.8%	94.3%	99.8% (inactive)	98.2%	96.2%	101% (inactive)	105% (inactive)	102% (inactive)	100%	102%
CCOC(=O)CS(=O)(=O)c1nc(-c2ccc(F)cc2)cc(C(F)(F)F)n1	109% (inactive)	113%	102%	170% (active)	170%	165%	113% (inactive)	108% (inactive)	116% (inactive)	123%	106%
O=C(Nc1cc(Sc2ccccn2)cc([N+](=O)[O-])c1)c1cccc(F)c1	96.9% (inactive)	96.1%	95.9%	101% (inactive)	96%	102%	106% (inactive)	95.7% (inactive)	97.2% (inactive)	95.8%	94.9%
CC(=O)Oc1ccc(N2C(=O)C3C4C=CC(CO)(O4)C3C2=O)cc1 (stereo not drawn)	103% (inactive)	104%	97.8%	120% (inactive)	120%	120%	107% (inactive)	101% (inactive)	109% (inactive)	112%	104%
CCOc1cc(/C=C2\N=C(C)OC2=O)cc(Cl)c1OCC(=O)OC	105% (inactive)	106%	101%	122% (inactive)	120%	125%	101% (inactive)	92.4% (inactive)	93% (inactive)	95.6%	90.7%
Cc1cc(C)c(S(C)(=O)=O)c(S(=O)(=O)c2ccc(Cl)cc2)n1	100% (inactive)	100%	100%	99.2% (inactive)	97.6%	99.3%	98.3% (inactive)	100% (inactive)	103% (inactive)	103%	101%
COc1ccc(C(=O)NC(=S)NNC(=O)c2cnccn2)cc1	99.3% (inactive)	91.3%	96%	285% (active)	176%	262%	114% (inactive)	95.2% (inactive)	104% (inactive)	96.4%	93.3%
O=C(O)Cn1cc(/C=C/[N+](=O)[O-])c2ccccc21	97.6% (inactive)	98.4%	97.2%	102% (inactive)	101%	100%	100% (inactive)	93.9% (inactive)	99.7% (inactive)	99.1%	99.7%
Cc1nn2c(NCCCN3CCOCC3)c3c(nc2c1-c1ccccc1)CCC3	101% (inactive)	102%	101%	98.2% (inactive)	97.5%	98.4%	99% (inactive)	103% (inactive)	100% (inactive)	101%	101%
O=c1[nH]c(CCl)nc2cc(-c3ccc(Cl)cc3)sc12	95.8% (inactive)	94.4%	98.5%	101% (inactive)	99.1%	100%	107% (inactive)	96.5% (inactive)	93% (inactive)	92%	78.5%
CC(C)(C)n1nc(-c2ccc(Cl)cc2)c2c(N)ncnc21	44.2% (active)	39.7%	45.6%	191% (active)	172%	195%	118% (inactive)	106% (inactive)	44.4% (inactive)	46.1%	42.4%
COc1ccc(C(=O)/C(=C/O)N=Nc2ccc(F)cc2)cc1	99.1% (inactive)	97.8%	98.6%	106% (inactive)	89.3%	109%	102% (inactive)	91.4% (inactive)	83.5% (inactive)	85.3%	80.5%
Oc1c(Br)cc(Br)cc1C=Nc1ccc2[nH]ncc2c1	99.5% (inactive)	89.2%	97.2%	185% (active)	124%	176%	112% (inactive)	102% (inactive)	96.4% (inactive)	102%	87.5%
O=C(c1ccc([N+](=O)[O-])o1)N1CCN(c2nc3ccc(F)cc3s2)CC1	99.8% (inactive)	100%	98.4%	111% (inactive)	109%	115%	105% (inactive)	87.7% (inactive)	101% (inactive)	103%	96.1%

Structure (SMILES)	GFP response vs DMSO [1]	GFP response vs DMSO [1, 6]	GFP response vs DMSO [1, 7]	GFP response relative to DMSO [2]	GFP response relative to DMSO [2, 8]	GFP response relative to DMSO [2, 9]	GFP response vs DMSO [3]	GFP response, % of DMSO [4]	GFP response, % of DMSO [5]	GFP response, % of DMSO [5, 6]	GFP response, % of DMSO [5, 7]
COc1cc(/C=C2/C(=O)ON=C2c2ccccc2)ccc1O	105% (inactive)	108%	100%	105% (inactive)	108%	102%	121% (inactive)	107% (inactive)	125% (inactive)	132%	112%
Cc1ncc2c(n1)-c1cc(F)ccc1SC2	104% (inactive)	105%	103%	87.6% (inactive)	89.6%	85.5%	109% (inactive)	94.5% (inactive)	113% (inactive)	116%	109%
CC[n+]1cc(C)ccc1/C=C/c1ccc(N(C)C)cc1	104% (inactive)	106%	103%	134% (inactive)	138%	128%	162% (inactive)	104% (inactive)	134% (inactive)	141%	126%
CCCCNC(=O)c1ccc2c(SCC(=O)O)c3c(nc2c1)CCCC3	98.7% (inactive)	96.7%	99%	101% (inactive)	104%	97.5%	99.5% (inactive)	98% (inactive)	97.8% (inactive)	98.3%	98%
Cc1cc(=O)n(-c2ccc3ccccc3n2)[nH]1	106% (inactive)	109%	103%	115% (inactive)	120%	116%	102% (inactive)	99.6% (inactive)	112% (inactive)	114%	107%
O=C(c1ccc2c(c1)OCO2)N1CCN(c2ccc(F)cc2)CC1	103% (inactive)	101%	102%	90.2% (inactive)	89.5%	91.1%	102% (inactive)	98.5% (inactive)	99.1% (inactive)	96.5%	99.8%
Cc1nc(Sc2ccccc2)c(C#N)c(C)c1[N+](=O)[O-]	98.2% (inactive)	99.4%	96.6%	94.1% (inactive)	92.8%	91.9%	109% (inactive)	88.4% (inactive)	115% (inactive)	117%	113%
Cc1ccccc1Sc1ncnc2onc(C)c12	98.5% (inactive)	99%	96.9%	97.7% (inactive)	96%	97.4%	106% (inactive)	104% (inactive)	98.6% (inactive)	101%	98.2%
S=c1[nH]nc(NCCCN2CCOCC2)s1	96% (inactive)	97.1%	95.1%	101% (inactive)	101%	102%	103% (inactive)	106% (inactive)	102% (inactive)	100%	103%
O=C(Sc1cccc2cccnc12)c1ccccc1Br	96.8% (inactive)	92.3%	98.5%	151% (active)	144%	153%	122% (inactive)	95.8% (inactive)	114% (inactive)	115%	112%
CCc1ccc2c(c1)C1(NN=C(c3cccc4ccccc34)S1)C(=O)N2 (stereo not drawn)	96% (inactive)	96.7%	93.1%	111% (inactive)	105%	114%	97.2% (inactive)	102% (inactive)	93.1% (inactive)	99.3%	88.2%
COc1ccc(-c2csc(NC(=O)CSc3nc(C)nc4sc(C(=O)O)c(C)c34)n2)cc1	100% (inactive)	99%	100%	85.4% (inactive)	87.9%	89%	102% (inactive)	104% (inactive)	102% (inactive)	99.7%	103%
CCCc1[nH]nc2c1C(c1ccc(O)cc1OCC)C(C#N)=C(N)O2 (stereo not drawn)	102% (inactive)	104%	100%	92.9% (inactive)	99%	92.3%	106% (inactive)	101% (inactive)	104% (inactive)	105%	104%
Cc1ccc(SC(=O)c2c(C)noc2-c2cc(C)on2)cc1	103% (inactive)	102%	104%	120% (inactive)	120%	121%	126% (inactive)	107% (inactive)	124% (inactive)	124%	121%
CCCCCCCCn1c(=O)c(C(=O)OCC)c(O)c2ccccc21	98.4% (inactive)	99.4%	99.4%	92.8% (inactive)	92.8%	92.9%	100% (inactive)	99.3% (inactive)	101% (inactive)	101%	101%
COc1ccccc1NC(=O)Cn1nnc(-c2ccccc2NC(=O)c2ccco2)n1	95.9% (inactive)	96.1%	96.6%	85.4% (inactive)	87.9%	89%	100% (inactive)	95.4% (inactive)	99.1% (inactive)	98.1%	99.8%
